This note sets out measurements from ChEMBL document CHEMBL2176939, “Rapid discovery of highly potent and selective inhibitors of histone deacetylase 8 using click chemistry to generate candidate libraries” (J Med Chem, 2012).

Activity calls are given as the source filed them. No cut-off for these calls is given here. Where only a bound is given, the exact number is not on record here.

One data set deals with NB1. Description: Growth inhibition of human NB-1 cells incubated for 72 hrs by MTS assay. The settings on record: NB1, 72 h. The class given is functional. A digest of the protocol:
(§1)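 Cells plated at 2 × 10⁵ cells/well in culture medium and exposed to inhibitor for 72 h at 37 °C under 5% CO₂. MTS was then added for 2 h, with absorbance read at 490 nm against a 650 nm reference. Wells were also read at compound addition (T₀). % growth = 100[(T − T₀)/(C − T₀)], or […]. GI₅₀ is where % growth = 50.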
Background: Tetrazolium assays rely on reduction of a dye to a coloured formazan, in cell work by metabolically active cells.

For a further data set, the system named is MT2. Description: Growth inhibition of human MT2 cells incubated for 72 hrs by MTS assay. Format: functional. The following applies: MT2, 72 h. In short, it runs like this: as §1
The target of data set [1] is Histone deacetylase (Homo sapiens) (UniProt Q13547+O15379+Q9UBN7+Q92769+Q9UQL6+Q8WUI4+Q9BY41+Q96DB2+P56524+Q9UKV0+Q969S8). Description: Inhibition of HDAC in human HeLa cells nuclear extracts at 3 uM by fluorometric assay. Format: cell-free. In short, it runs like this: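 Total HDAC activity of HeLa nuclear extract was measured with a commercial fluorometric deacetylase kit, following the supplier's protocol. Compounds were screened at 3 μM, including crude click-reaction triazoles diluted without purification. Fluorescence was read at ex 360 / em 460 nm, and % inhibition was calculated relative to uninhibited control wells.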

The nature of data set [2]: Growth inhibition of human PBMC PB-O cells incubated for 72 hrs by MTS assay. Format: cell-based. A digest of the protocol: as §1
The subject of a further data set is Jurkat. Description: Growth inhibition of human Jurkat cells incubated for 72 hrs by MTS assay. Format: functional. A digest of the protocol:
as §1

The subject of the next data set is MT4. Description: Growth inhibition of human MT4 cells incubated for 72 hrs by MTS assay. The following applies: MT4, 72 h. The class given is functional. A digest of the protocol:
as §1

Data set [3] is described as follows: Growth inhibition of human PBMC PB-N cells incubated for 72 hrs by MTS assay. The class given is cell-based. A digest of the protocol:
as §1

The nature of data set [4]: Growth inhibition of human LAN1 cells incubated for 72 hrs by MTS assay. The settings on record: LAN1, 72 h. Format: functional. In short, it runs like this: as §1
The subject of a further data set is HH. The data set can be described thus: Growth inhibition of human HH cells incubated for 72 hrs by MTS assay. Format: functional. A digest of the protocol: as §1
In the next data set the target is Histone deacetylase 2 (Homo sapiens, UniProt Q92769). The data set can be described thus: Inhibition of HDAC2 by fluorometric assay.
The target in the next data set is T1, Histone deacetylase 8 (Homo sapiens, UniProt Q9BY41).
T1 sequence (Q9BY41 whole entry): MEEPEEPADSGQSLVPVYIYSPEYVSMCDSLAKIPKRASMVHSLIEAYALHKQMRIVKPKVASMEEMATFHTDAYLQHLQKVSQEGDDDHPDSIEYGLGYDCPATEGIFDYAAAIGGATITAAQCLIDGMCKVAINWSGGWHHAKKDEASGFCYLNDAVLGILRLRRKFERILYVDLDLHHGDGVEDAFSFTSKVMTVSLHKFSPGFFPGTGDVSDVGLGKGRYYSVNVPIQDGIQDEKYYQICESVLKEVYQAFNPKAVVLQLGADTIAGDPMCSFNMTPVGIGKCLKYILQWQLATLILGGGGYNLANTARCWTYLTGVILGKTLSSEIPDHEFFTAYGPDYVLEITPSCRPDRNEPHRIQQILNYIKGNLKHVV
Description: Inhibition of HDAC8 by fluorometric assay.

In a further data set the target is Histone deacetylase 4 (Homo sapiens, UniProt P56524). The data set can be described thus: Inhibition of HDAC4 by fluorometric assay.
Data set [5] addresses T2, Protein deacetylase HDAC6 (Homo sapiens, UniProt Q9UBN7).
T2 sequence (Q9UBN7 whole entry): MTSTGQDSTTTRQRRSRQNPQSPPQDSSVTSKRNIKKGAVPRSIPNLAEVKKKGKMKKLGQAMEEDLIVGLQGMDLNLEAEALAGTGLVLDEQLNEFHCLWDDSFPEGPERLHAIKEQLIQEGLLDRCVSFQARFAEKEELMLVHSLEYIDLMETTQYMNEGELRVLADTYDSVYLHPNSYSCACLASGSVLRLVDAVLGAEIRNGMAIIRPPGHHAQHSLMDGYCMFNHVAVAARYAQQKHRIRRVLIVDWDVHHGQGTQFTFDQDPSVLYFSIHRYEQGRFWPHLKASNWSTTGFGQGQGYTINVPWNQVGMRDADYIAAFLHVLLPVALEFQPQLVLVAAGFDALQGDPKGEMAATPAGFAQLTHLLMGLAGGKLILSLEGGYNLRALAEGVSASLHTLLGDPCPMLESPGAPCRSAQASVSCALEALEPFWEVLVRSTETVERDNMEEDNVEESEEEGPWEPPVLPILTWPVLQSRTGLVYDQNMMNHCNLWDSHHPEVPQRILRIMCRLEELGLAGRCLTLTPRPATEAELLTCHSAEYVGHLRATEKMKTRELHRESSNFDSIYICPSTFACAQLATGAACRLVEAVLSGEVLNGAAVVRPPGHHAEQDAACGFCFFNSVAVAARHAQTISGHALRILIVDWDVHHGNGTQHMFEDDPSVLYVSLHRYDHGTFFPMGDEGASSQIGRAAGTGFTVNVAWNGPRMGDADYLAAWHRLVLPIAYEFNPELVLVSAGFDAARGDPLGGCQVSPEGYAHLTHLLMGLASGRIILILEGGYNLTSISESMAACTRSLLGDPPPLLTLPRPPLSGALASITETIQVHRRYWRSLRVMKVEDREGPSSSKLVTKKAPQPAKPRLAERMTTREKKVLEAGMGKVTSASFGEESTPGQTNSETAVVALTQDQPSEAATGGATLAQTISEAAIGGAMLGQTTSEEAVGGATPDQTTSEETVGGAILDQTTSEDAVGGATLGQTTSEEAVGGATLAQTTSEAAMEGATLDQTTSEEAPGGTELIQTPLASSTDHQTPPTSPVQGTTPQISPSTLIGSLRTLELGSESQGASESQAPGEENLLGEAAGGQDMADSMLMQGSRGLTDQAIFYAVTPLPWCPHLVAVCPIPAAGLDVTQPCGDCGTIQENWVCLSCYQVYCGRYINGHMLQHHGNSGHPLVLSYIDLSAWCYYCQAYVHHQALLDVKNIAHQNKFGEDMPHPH
The data set can be described thus: Inhibition of HDAC6 by fluorometric assay.

A further data set addresses Histone deacetylase. Description: Inhibition of HDAC in human HeLa cells nuclear extracts by fluorometric assay. Format: cell-based.
For another data set, the target named is Histone deacetylase 1 (Homo sapiens, UniProt Q13547). Description: Inhibition of HDAC1 by fluorometric assay.
Chain of Histone deacetylase 1 (Q13547 whole entry): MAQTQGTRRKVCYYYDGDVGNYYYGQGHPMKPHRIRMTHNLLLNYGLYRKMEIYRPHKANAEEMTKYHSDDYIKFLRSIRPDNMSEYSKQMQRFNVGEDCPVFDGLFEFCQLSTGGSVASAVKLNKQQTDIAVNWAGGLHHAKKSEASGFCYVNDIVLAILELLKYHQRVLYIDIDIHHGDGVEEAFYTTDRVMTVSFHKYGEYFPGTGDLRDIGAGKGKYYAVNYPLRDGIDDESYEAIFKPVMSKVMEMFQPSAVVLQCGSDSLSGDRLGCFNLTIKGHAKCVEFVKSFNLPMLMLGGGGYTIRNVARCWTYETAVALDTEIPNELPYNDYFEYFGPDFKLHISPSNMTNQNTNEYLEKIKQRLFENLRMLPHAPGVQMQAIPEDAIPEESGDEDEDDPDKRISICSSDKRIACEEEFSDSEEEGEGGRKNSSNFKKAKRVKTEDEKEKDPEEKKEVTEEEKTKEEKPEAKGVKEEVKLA

Chain of Histone deacetylase 2 (Q92769 whole entry): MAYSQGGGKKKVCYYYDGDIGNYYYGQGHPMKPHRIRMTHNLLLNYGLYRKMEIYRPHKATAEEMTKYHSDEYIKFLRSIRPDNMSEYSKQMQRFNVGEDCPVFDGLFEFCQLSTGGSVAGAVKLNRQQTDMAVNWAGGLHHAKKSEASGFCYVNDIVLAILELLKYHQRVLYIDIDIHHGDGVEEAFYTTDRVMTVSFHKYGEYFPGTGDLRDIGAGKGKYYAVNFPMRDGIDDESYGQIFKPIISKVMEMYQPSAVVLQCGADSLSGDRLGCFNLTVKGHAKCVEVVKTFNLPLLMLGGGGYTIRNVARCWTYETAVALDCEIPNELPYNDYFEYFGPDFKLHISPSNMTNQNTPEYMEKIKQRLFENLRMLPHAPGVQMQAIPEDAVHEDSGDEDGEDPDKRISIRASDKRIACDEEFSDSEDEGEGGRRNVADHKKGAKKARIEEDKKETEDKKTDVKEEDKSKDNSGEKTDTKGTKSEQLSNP
Chain of Histone deacetylase 4 (P56524 whole entry): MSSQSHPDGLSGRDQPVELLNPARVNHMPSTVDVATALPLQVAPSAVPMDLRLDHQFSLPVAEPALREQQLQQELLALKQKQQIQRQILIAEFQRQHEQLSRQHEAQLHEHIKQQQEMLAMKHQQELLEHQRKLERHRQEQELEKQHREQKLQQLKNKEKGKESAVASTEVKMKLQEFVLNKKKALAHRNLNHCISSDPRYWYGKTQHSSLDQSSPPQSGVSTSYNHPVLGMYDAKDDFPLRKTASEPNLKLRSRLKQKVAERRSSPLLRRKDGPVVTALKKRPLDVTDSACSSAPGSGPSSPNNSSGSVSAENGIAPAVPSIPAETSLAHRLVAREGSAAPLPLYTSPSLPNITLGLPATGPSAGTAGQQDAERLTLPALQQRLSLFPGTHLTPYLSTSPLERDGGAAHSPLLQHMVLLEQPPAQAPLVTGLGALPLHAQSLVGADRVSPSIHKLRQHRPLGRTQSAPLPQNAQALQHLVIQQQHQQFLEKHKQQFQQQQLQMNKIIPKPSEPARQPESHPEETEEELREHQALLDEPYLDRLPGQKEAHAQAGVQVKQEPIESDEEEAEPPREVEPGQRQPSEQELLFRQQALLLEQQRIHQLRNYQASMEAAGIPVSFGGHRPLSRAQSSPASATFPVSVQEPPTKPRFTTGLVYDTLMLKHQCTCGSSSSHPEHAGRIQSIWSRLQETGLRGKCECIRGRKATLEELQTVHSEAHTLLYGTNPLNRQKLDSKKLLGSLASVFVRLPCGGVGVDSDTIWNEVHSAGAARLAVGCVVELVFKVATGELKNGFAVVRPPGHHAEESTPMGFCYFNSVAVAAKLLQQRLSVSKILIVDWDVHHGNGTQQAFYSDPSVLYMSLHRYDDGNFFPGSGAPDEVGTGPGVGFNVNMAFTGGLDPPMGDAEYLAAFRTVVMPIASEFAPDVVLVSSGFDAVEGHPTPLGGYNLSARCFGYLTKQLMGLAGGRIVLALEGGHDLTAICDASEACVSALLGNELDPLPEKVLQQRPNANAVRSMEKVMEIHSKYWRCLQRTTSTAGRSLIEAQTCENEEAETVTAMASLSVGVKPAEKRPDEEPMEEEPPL

What is called GI50 is the concentration at which growth is held to half of that of the control. Read a low GI50 as greater sensitivity of the cells. As for `O=C(NO)c1cccc(-c2cn(CSc3ccccc3)nn2)c1`, the GI50 with NB1 was determined as 12 µM; with MT2 it was 11 µM; with Jurkat it was 7.6 µM; in the data set on MT4, 15 µM; in data set [4], 6.4 µM; in the data set on HH, 23 µM. In addition, the inhibition entry in [1] was “inactive”. Besides, the GI50 at 72 h in data set [2] and in [3] was over 100 µM in each case.

The IC50 is the point on the concentration scale where inhibition reaches its midpoint. Higher therefore signals lower potency. As to `O=C(NO)c1cccc(-c2cn(Cc3ccccc3)nn2)c1`, the IC50 against Histone deacetylase 2 worked out at 65 µM; at Histone deacetylase 8 it was 0.35 µM; against Histone deacetylase 4, 30 µM; in data set [5], 7.9 µM; against Histone deacetylase, 37 µM; on Histone deacetylase 1, 41 µM. Besides, the inhibition result in data set [1] was “inactive”.

As for `COc1ccc(Cn2ccc3ccc(C(=O)NO)cc32)cc1`, the GI50 was 14 µM in the data set with NB1; 15 µM with MT2; 11 µM in the data set with Jurkat; 25 µM in the data set on MT4; 3.9 µM in data set [4]; over 100 µM in the data set with HH. In addition, the figures for the GI50 at 72 h in data set [2] and in data set [3] were 97 µM and over 100 µM, respectively.

For `O=C(NO)c1cccc(-c2cn(CCc3ccccc3)nn2)c1`, the IC50 is 76 µM against Histone deacetylase 2; 0.18 µM against Histone deacetylase 8; over 100 µM at Histone deacetylase 4; 3.2 µM in data set [5]; 23 µM against Histone deacetylase; over 100 µM against Histone deacetylase 1. In addition, the GI50 with NB1 was 39 µM; in the data set with MT2 it was 19 µM; with Jurkat it was 11 µM; in the data set with MT4 it was 30 µM; in data set [4], 27 µM; with HH, 79 µM. In [1], the inhibition result was “inactive”. The GI50 at 72 h in [2] and in [3] was over 100 µM throughout.

`O=C(NO)c1cccc(-c2cn(CCc3ccsc3)nn2)c1`: the IC50 against Histone deacetylase 2 was over 100 µM; against Histone deacetylase 8, 0.1 µM; on Histone deacetylase 4, over 100 µM; in [5] it was 1.1 µM; against Histone deacetylase it was 44 µM; against Histone deacetylase 1, over 100 µM. The inhibition entry in data set [1] was “inactive”.
